Compounds with a hit are over-represented: about 5.9% of the library has one in this group of screens.
Pyk2 oligo antag = Pyk2 (human) oligomerization antagonism | Q293 cells, Pyk2 FERM NanoBiT luminescence; hits give low values | z-score (the deposit names both 25 µM and 10 µM) | actives 0.83% (n = 99,000) | AID 1347419;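 active = Z-score of -3 or lower, scaled per plate to the spread of control and sample wells; inactive = z-score above -3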;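 note: negative z-score means lost luminescence so less FERM oligomerization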
Measles CPE = protection of cells from measles virus. Measles virus-infected cells, CPE protection, absorbance. protection (pct of control), % at 4 µM. actives 1.5% (n = 140,000); in the data active = protection mostly above about 24%, no sharp cut-off; inactive = mostly below about 26%
Rev-RRE block = disrupts HIV-1 Rev binding to RRE RNA; Rev peptide-RRE RNA binding, FRET; P05866; actives 0.79% (n = 97,000); inhibition, % at 8 µM; AID 704;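 active = inhibition above the screen-wide mean plus 3 SD, cut at about 35% in these data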;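 note: 0% = median DMSO wells and 100% = median Neomycin B control wells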
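Test system: Cy5-tagged RRE RNA duplex with fluorescein-tagged Rev peptide; Probe or stimulus: labelled Rev peptide; Schedule: 5 min preincubation and 15 min binding, 25 °C; Signal: FRET fluorescence readout; Evaluation: % inhibition from 671/540 nm acceptor-to-donor ratio, scaled between controls; Control set: DMSO and neomycin B.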
Phagocytosis inh = inhibitors of macrophage phagocytosis | J774A.1 macrophage IgG-bead phagocytosis, imaging | inhibition, % at 5 µM | actives 0.07% (n = 110,000);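 active = inhibition above the mean of the plate negative controls plus 5 SD, cut at about 13% in these data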;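 note: phagocytic index as fraction of beads internalized from green versus red external bead signal; plate controls were DMSO negative control for no effect and cytochalasin-D positive control for full effect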
hDAT+cocaine = modulates human dopamine transporter uptake under cocaine; LLC-PK1 hDAT cells, [14C]-dopamine uptake with cocaine IC80; actives deviate in either direction; AID 449768; Q01959; B-score at 10 µM; actives 1.3% (n = 110,000);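 active = Z score or B-score, a plate-position-corrected score, falls beyond the plate's 99.7% confidence bounds, in either direction; inactive = both scores lie inside the 99.7% bounds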;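 note: scored against the spread of the other compound wells on the same plate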
Target sequence (Q01959 whole entry, looked up): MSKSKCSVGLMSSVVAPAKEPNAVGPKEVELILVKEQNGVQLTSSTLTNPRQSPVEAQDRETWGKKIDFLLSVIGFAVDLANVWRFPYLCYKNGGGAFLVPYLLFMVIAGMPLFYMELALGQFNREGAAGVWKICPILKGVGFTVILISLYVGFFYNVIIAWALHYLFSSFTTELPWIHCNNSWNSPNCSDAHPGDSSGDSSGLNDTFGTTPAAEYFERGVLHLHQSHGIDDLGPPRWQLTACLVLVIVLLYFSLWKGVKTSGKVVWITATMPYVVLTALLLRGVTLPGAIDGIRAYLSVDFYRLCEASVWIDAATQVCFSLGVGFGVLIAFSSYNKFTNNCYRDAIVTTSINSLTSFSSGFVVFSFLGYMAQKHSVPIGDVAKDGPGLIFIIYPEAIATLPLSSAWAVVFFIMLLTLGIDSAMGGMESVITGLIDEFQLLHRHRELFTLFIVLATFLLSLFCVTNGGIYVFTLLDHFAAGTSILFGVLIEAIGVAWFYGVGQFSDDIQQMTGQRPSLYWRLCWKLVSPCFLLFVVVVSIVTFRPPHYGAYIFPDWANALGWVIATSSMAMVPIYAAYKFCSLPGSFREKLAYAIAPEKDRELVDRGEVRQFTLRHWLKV
Cav32 inh = inhibitors of human Cav3.2 T-type calcium channel; Cav3.2-expressing cells, Fluo-4 calcium fluorescence FDSS; hits give low values; B-score at 10 µM; actives 4% (n = 100,000); AID 449739;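 active = single-dose well whose peak fluorescence ratio is a statistical outlier from its plate by either plate-standardised score or position-corrected B-score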
Active calls of the source: *; · = not tested or not shown; [ ] = remark or other dose.

SMILES | Pyk2 oligo antag | Measles CPE | Rev-RRE block | Phagocytosis inh | hDAT+cocaine | Cav32 inh
CCOc1cc(C(=O)OCC(=O)Nc2c(C)cccc2C)ccc1OCC(=O)N1CCOCC1 | · | 33* | · | -6 | · | ·
COC(=O)[C@@H]1C[C@@]2(O)[C@@H](O)[C@@H](O)[C@@H](O)C[C@H]2N1C/C=C/c1ccccc1 | · | · | · | · | -1 | 1.5
COC(=O)CSc1nc(C)cc(Oc2ccccc2)n1 | · | 4 | 2 | 0 | 0.43 | 0.4
COc1cccc(CNC(=O)c2cc3oc4ccccc4c3n2C)c1OC | 0.64 | 72* | 2 | 0 | -0.49 | 0.3
CCCCNC(=O)c1nc2ncc(Br)cn2n1 | 0.05 | 7 | 2 | 193* | 0.0014 | 0.6
O=C(c1ccc(Cn2c(=O)[nH]c3ccccc3c2=O)cc1)N1CCN(c2ccc(F)cc2)CC1 | 0.91 | 8 | 0 | 1 | 0.053 | -9*
CCOc1ccc2nc(SCC(=O)N3c4ccccc4Sc4ccccc43)sc2c1 | · | 8 | · | -2 | · | ·
CCN(CC)C1=CC2=CC(=C(C#N)C#N)CCC2CC1 (stereo not given) | · | 39* | · | -7 | · | ·
CC1=C(C(=O)Nc2ccccc2)C(c2ccco2)C(C#N)=C(SCC(=O)Nc2cccc(C)c2C)N1 (stereo not given) | -0.45 | 3 | 10 | -1 | 2 | -5.4*
CCOc1ccc(OCC)c(N=c2oc3c(C)ncc(CO)c3cc2C(N)=O)c1 | 0.55 | 50* | 8 | 1 | · | ·
Cc1cc(C)cc(N2C(=O)C3CC=CCC3C2=O)c1 (stereo not given) | 1.1 | 44* | 8 | 0 | -0.11 | 0.91
CCCn1c(=NC(=O)c2ccc3c(c2)OCO3)c(C#N)cc2c(=O)n3cccc(C)c3nc21 | · | · | · | -2 | · | ·
Cc1cc(C)c(NC(=O)C(C)c2cccc(C(=O)c3ccccc3)c2)c(C)c1 (stereo not given) | -0.51 | 38 | 16 | · | -0.13 | -5.5*
O=C(NC1CCCCC1)C(c1ccc2ncccc2c1)N(Cc1cccs1)C(=O)c1cccs1 (stereo not given) | -2.9 | 8 | -1 | · | 0.2 | -1.6
CCOC(=O)c1sc(=S)n(C)c1NC(=O)c1ccccc1Cl | · | 9 | · | 3 | · | ·
CCCCOC(=O)Nc1nnc(COc2ccccc2)s1 | 1.1 | 5 | · | 2 | 0.02 | -1.2
O=C(NCc1ccccn1)c1cccc(NS(=O)(=O)c2ccccc2F)c1 | · | 28 | · | 2 | · | ·
Cc1cc(C(=O)OCC(=O)NCc2ccco2)c(C)n1-c1ccc(F)cc1 | -0.18 | 8 | · | 10 | 1.6 | -4.4*
O=C(CSCc1ccccc1)Nc1cccc(C(=O)Nc2ccccc2C(=O)O)c1 | -1.6 | 7 | 3 | · | 0.97 | -4
CCn1c(SCC(=O)c2ccccc2)nnc1-c1cccs1 | -0.32 | 20 | -3 | · | 1.9 | -0.025
CCO/C=C/C(O)(CNC(=O)c1ccc(C(C)(C)C)cc1)C(F)(F)F (stereo not given) | · | 25 | · | 2 | · | ·
COC(=O)C1CN(S(=O)(=O)c2ccc(C)cc2)CCN1S(=O)(=O)c1ccc(C)cc1 (stereo not given) | -3.7* | 6 | 5 | · | 2.4 | -0.36
Cc1ccc(CN2CCN(/N=C/c3cc(Br)cc(Br)c3O)CC2)cc1 | · | 2 | · | -4 | · | ·
Cc1ccc2nc(NC(=O)c3ccc(NS(=O)(=O)c4cccs4)cc3)sc2c1 | · | 10 | · | -5 | · | ·
O=c1c2ccccc2oc2nc(-c3cccs3)n(CCc3ccccc3)c(=O)c12 | · | 23 | · | -5 | · | ·
SMILES | Pyk2 oligo antag | Measles CPE | Rev-RRE block | Phagocytosis inh | hDAT+cocaine | Cav32 inh
N#CC1=C(N)OC2=C(C(=O)CCC2)C1c1ccsc1 (stereo not given) | -0.06 | 4 | 6 | -1 | -0.44 | -0.9
Cc1csc(NC(=O)C(Cc2ccccc2)n2cccc2)n1 (stereo not given) | · | 2 | -2 | 0 | 0.25 | -4.9*
c1ccc2ncc(-n3cnnn3)cc2c1 | 0.48 | 38* | 9 | 2 | -0.041 | 0.84
O=C(Nc1ccc(Cn2cccn2)cc1)c1ccc(COc2cccc(Br)c2)cc1 | 0.74 | 4 | 5 | -1 | 1.1 | -4.7*
Cn1c(=O)c(C(=O)CN2CCc3ccccc32)c(N)n(Cc2ccccc2)c1=O | · | 7 | · | -4 | · | ·
CCOC(=O)CN1C(=O)N[C@@H](c2ccco2)C(C(=O)OC)=C1C | · | · | · | · | -1 | 0.77

Screening results as filed in PubChem BioAssay.
